What was measured:
Assay type in all cases: functional
[1] = system: M14; assay: Growth inhibition of human M14 cells assessed as cell growth at 10^-4 M after 48 hrs by sulforhodamine B assay; settings: M14, 48 h, read-out: Activity
[2] = system: NCI-H522; assay: Growth inhibition of human NCI-H522 cells assessed as cell growth at 10^-8 M after 48 hrs by sulforhodamine B assay; settings: NCI-H522, 48 h, read-out: Activity
[3] = system: LOX IMVI; assay: Growth inhibition of human LOXIMVI cells assessed as cell growth at 10^-7 M after 48 hrs by sulforhodamine B assay; settings: read-out: Activity
[4] = system: NCI-H522; assay: Growth inhibition of human NCI-H522 cells assessed as cell growth at 10^-5 M after 48 hrs by sulforhodamine B assay; settings: NCI-H522, 48 h, read-out: Activity
[5] = system: RXF 393; assay: Growth inhibition of human RXF393 cells after 48 hrs by sulforhodamine B assay; settings: RXF 393, 48 h; for CC50: read-out: LC50 (the source's name)
How it was run: (§1)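 Adherent cells in RPMI 1640 with 5% FBS and 2 mM L-glutamine were plated at 5000–40,000 cells/well and grown 24 h. Five concentrations (0.01–100 µM, DMSO stock) were added for 48 h at 37 °C. Cells were fixed with cold TCA (10% final) and stained with SRB, read at 515 nm. GI50 came from log concentration–growth curves against time-zero and control plates.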

[6] = system: A498; assay: Growth inhibition of human A498 cells assessed as cell growth at 10^-4 M after 48 hrs by sulforhodamine B assay; settings: A498, 48 h, read-out: Activity
How it was run: (§2)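 Five-dose NCI-60 run (0.01, 0.1, 1, 10 and 100 µM, as 10-fold dilutions from a DMSO stock made at 400× the top final level). Cells were grown in RPMI 1640 with 5% FBS and 2 mM glutamine and plated for 24 h. They were then exposed for 48 h at 37 °C and 5% CO2. TCA fixation was followed by SRB staining with A515 read-out. Percent growth was taken relative to time-zero and control plates.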

[7] = system: HOP-92; assay: Growth inhibition of human HOP92 cells after 48 hrs by sulforhodamine B assay; settings: HOP-92, 48 h; for CC50: read-out: LC50 (the source's name); how it was run: as §1
[8] = system: HL-60(TB); assay: Growth inhibition of human HL-60(TB) cells assessed as cell growth at 10^-5 M after 48 hrs by sulforhodamine B assay; settings: HL-60, 48 h, read-out: Activity
How it was run: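 HL-60(TB) suspension cells were treated 48 h at 37 °C within the five-dose series (0.01–100 µM), fixed with 16% final TCA and SRB-stained, read at 515 nm. Percentage growth at each concentration = (Ti−Tz)/(C−Tz)×100, or (Ti−Tz)/Tz×100 when Ti<Tz, with time-zero (Tz) and untreated control (C) plates.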

[9] = system: OVCAR-4; assay: Growth inhibition of human OVCAR4 cells assessed as cell growth at 10^-5 M after 48 hrs by sulforhodamine B assay; settings: OVCAR-4, 48 h, read-out: Activity
[10] = system: LOX IMVI; assay: Growth inhibition of human LOXIMVI cells assessed as cell growth at 10^-4 M after 48 hrs by sulforhodamine B assay; settings: read-out: Activity
[11] = system: T47D; assay: Growth inhibition of human T47D cells assessed as cell growth at 10^-4 M after 48 hrs by sulforhodamine B assay; settings: read-out: Activity
[12] = system: SF-539; assay: Growth inhibition of human SF539 cells assessed as cell growth at 10^-5 M after 48 hrs by sulforhodamine B assay; settings: SF-539, 48 h, read-out: Activity
[13] = system: NCI-H522; assay: Growth inhibition of human NCI-H522 cells assessed as cell growth at 10^-7 M after 48 hrs by sulforhodamine B assay; settings: NCI-H522, 48 h, read-out: Activity
[14] = system: TK-10; assay: Growth inhibition of human TK10 cells assessed as cell growth at 10^-4 M after 48 hrs by sulforhodamine B assay; settings: TK-10, 48 h, read-out: Activity
[15] = system: SK-OV-3; assay: Growth inhibition of human SKOV3 cells assessed as cell growth at 10^-5 M after 48 hrs by sulforhodamine B assay; settings: SK-OV-3, 48 h, read-out: Activity
[16] = system: U-251; assay: Growth inhibition of human U251 cells assessed as cell growth at 10^-4 M after 48 hrs by sulforhodamine B assay; settings: U-251, 48 h, read-out: Activity
[17] = system: SNB-75; assay: Growth inhibition of human SNB75 cells assessed as cell growth at 10^-8 M after 48 hrs by sulforhodamine B assay; settings: SNB-75, 48 h, read-out: Activity
[18] = system: UO-31; assay: Growth inhibition of human UO31 cells assessed as cell growth at 10^-7 M after 48 hrs by sulforhodamine B assay; settings: UO-31, 48 h, read-out: Activity
[19] = system: HOP-62; assay: Growth inhibition of human HOP62 cells assessed as cell growth at 10^-4 M after 48 hrs by sulforhodamine B assay; settings: HOP-62, 48 h, read-out: Activity
How it was run: (§3)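 Five-dose screen at NCI. Cells in RPMI 1640 with 5% FBS and 2 mM L-glutamine, seeded at 5000–40,000 cells/well and grown 24 h at 37 °C, 5% CO2 before dosing, with time-zero plates TCA-fixed. Drug diluted from DMSO stock to 0.01, 0.1, 1, 10 and 100 µM final, 48 h. Cells fixed with cold TCA (10% final), stained with 0.4% SRB and read at 515 nm. Percent growth from Tz, control and test absorbances; GI50, TGI and LC50 from dose-response curves.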

[20] = system: HCT-116; assay: Growth inhibition of human HCT116 cells assessed as cell growth at 10^-4 M after 48 hrs by sulforhodamine B assay; settings: HCT-116, 48 h, read-out: Activity; how it was run: as §3
[21] = system: SF-539; assay: Growth inhibition of human SF539 cells assessed as cell growth at 10^-8 M after 48 hrs by sulforhodamine B assay; settings: SF-539, 48 h, read-out: Activity
[22] = system: SNB-75; assay: Growth inhibition of human SNB75 cells assessed as cell growth at 10^-4 M after 48 hrs by sulforhodamine B assay; settings: SNB-75, 48 h, read-out: Activity
[23] = system: OVCAR-3; assay: Growth inhibition of human OVCAR3 cells assessed as cell growth at 10^-5 M after 48 hrs by sulforhodamine B assay; settings: OVCAR-3, 48 h, read-out: Activity
[24] = system: DU-145; assay: Growth inhibition of human DU145 cells assessed as cell growth at 10^-8 M after 48 hrs by sulforhodamine B assay; settings: DU-145, 48 h, read-out: Activity; how it was run: as §2
[25] = system: UACC-257; assay: Growth inhibition of human UACC257 cells assessed as cell growth at 10^-7 M after 48 hrs by sulforhodamine B assay; settings: UACC-257, 48 h, read-out: Activity
[26] = system: SN12C; assay: Growth inhibition of human SN12C cells assessed as cell growth at 10^-8 M after 48 hrs by sulforhodamine B assay; settings: read-out: Activity
[27] = system: U-251; assay: Growth inhibition of human U251 cells after 48 hrs by sulforhodamine B assay; settings: U-251, 48 h; for CC50: read-out: LC50 (the source's name); how it was run: as §1
[28] = system: KM12; assay: Growth inhibition of human KM12 cells assessed as cell growth at 10^-7 M after 48 hrs by sulforhodamine B assay; settings: KM12, 48 h, read-out: Activity
[29] = system: HCT-15; assay: Growth inhibition of human HCT15 cells assessed as cell growth at 10^-4 M after 48 hrs by sulforhodamine B assay; settings: HCT-15, 48 h, read-out: Activity; how it was run: as §3

Row | Structure (SMILES) | growth at 100 µM [1] [%] | growth at 0.01 µM [2] [%] | growth at 0.1 µM [3] [%] | growth at 10 µM [4] [%] | CC50 [5] [nM] | growth at 100 µM [6] [%] | GI50 [7] [nM] | CC50 [7] [nM] | growth at 10 µM [8] [%] | growth at 10 µM [9] [%] | growth at 100 µM [10] [%] | growth at 100 µM [11] [%] | growth at 10 µM [12] [%] | growth at 0.1 µM [13] [%] | growth at 100 µM [14] [%] | growth at 10 µM [15] [%] | growth at 100 µM [16] [%] | growth at 0.01 µM [17] [%] | growth at 0.1 µM [18] [%] | growth at 100 µM [19] [%] | also measured
1 | O=S(=O)(Nc1ccc(Cl)cc1)c1ccc2nc(-c3ccccc3)c(-c3ccccc3)nc2c1 | 77 | 93 | 99 | -34 | > 100000 | 61 | 2030 | > 100000 | -32 | 12 | 66 | 37 | 5 | 90 | 86 | 14 | 75 | 75 | 89 | 44 | growth at 100 µM [20]: 52%; growth at 0.01 µM [21]: 99%; growth at 100 µM [22]: 46%; growth at 10 µM [23]: -41%; growth at 0.01 µM [24]: 105%; growth at 0.1 µM [25]: 99%; growth at 0.01 µM [26]: 95%; CC50 [27]: > 100000 nM; growth at 0.1 µM [28]: 94%; growth at 100 µM [29]: 68%
2 | O=S(=O)(Nc1ccccn1)c1ccc2nc(-c3ccccc3)c(-c3ccccc3)nc2c1 | 69 | 89 | 97 | -42 | > 100000 | 49 | 1940 | > 100000 | -30 | 10 | 57 | -1 | 7 | 88 | 54 | 11 | 47 | 85 | 88 | 39 | GI50 [5]: 2140 nM; growth at 100 µM [20]: 39%; growth at 0.01 µM [21]: 96%; growth at 100 µM [22]: 20%; growth at 10 µM [23]: -32%; growth at 0.01 µM [24]: 102%; growth at 0.1 µM [25]: 103%; growth at 0.01 µM [26]: 95%; GI50 [27]: 2610 nM; TGI [27]: > 100000 nM; CC50 [27]: > 100000 nM; growth at 0.1 µM [28]: 99%; growth at 100 µM [29]: 63%

Source: ChEMBL document CHEMBL2407075, “Sulphonamido-quinoxalines: search for anticancer agent” (Eur J Med Chem, 2013)
